{"source": "ChEMBL document CHEMBL1151199", "about": "“5-methylcoumaranones from Mutisia friesiana and their bioactivity” (2004)", "key": {"[1]": {"tested_on": "Staphylococcus aureus", "experiment": "Antibacterial activity against Staphylococcus aureus ATCC 29213 at 10 ug/disk after 48 hrs by standard paper sensitivity disk-agar plate method", "type": "functional", "conditions": "ATCC 29213, 48 h, read-out: IZ"}, "[2]": {"tested_on": "Cladosporium cucumerinum", "experiment": "Antifungal activity against Cladosporium cucumerinum at 10 ug/spot after 2 to 3 days by bioautographic assay", "type": "functional", "method_in_brief": "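TLC bioautography: samples spotted onto a TLC plate with graduated capillaries and assayed against the plant pathogen Cladosporium cucumerinum. Activity is read as the diameter (mm) of the inhibition zone around the spot. Benomyl served as the reference fungicide.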"}, "[3]": {"tested_on": "Cladosporium cucumerinum", "experiment": "Antifungal activity against Cladosporium cucumerinum at 100 ug/spot after 2 to 3 days by bioautographic assay", "type": "functional", "method_in_brief": "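Each sample was dissolved at 10 mg ml-1 in CH2Cl2, and 10 µL was spotted onto a TLC plate by graduated capillary, giving 100 µg/spot. The plate was then assayed bioautographically against Cladosporium cucumerinum. Benomyl served as the reference fungicide, applied at 10 µg/spot. The read-out was the inhibition zone in mm.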"}, "[4]": {"tested_on": "Staphylococcus aureus", "experiment": "Antibacterial activity against Staphylococcus aureus ATCC 29213 at 100 ug/disk after 48 hrs by standard paper sensitivity disk-agar plate method", "type": "functional", "conditions": "ATCC 29213, 48 h, read-out: IZ", "method_in_brief": "(§1)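 Agar in Petri dishes inoculated with the test organism (E. coli ATCC 25922, S. aureus ATCC 29213 or C. albicans BE 138/99). Samples were loaded at 100 µg per 5 mm paper disk, and the disks were placed on the agar. The read-out was the diameter of the inhibition zone in mm.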"}, "[5]": {"tested_on": "Escherichia coli", "experiment": "Antibacterial activity against Escherichia coli ATCC 25922 at 100 ug/disk after 48 hrs by standard paper sensitivity disk-agar plate method", "type": "functional, organism-based", "method_in_brief": "as §1"}, "[6]": {"tested_on": "Candida albicans", "experiment": "Antifungal activity against Candida albicans BE 138/99 at 100 ug/disk after 48 hrs by standard paper sensitivity disk-agar plate method", "type": "functional, organism-based", "method_in_brief": "as §1"}}, "note": "Activity calls are given as the source filed them. The calls are words filed in the database; no cut-off is given here.", "data": [{"smiles": "CC1(C)S[C@@H]2[C@H](NC(=O)[C@H](N)c3ccccc3)C(=O)N2[C@H]1C(=O)O", "note": "[AMPICILLIN]", "values": [{"measurement": "zone of inhibition at 10 µg/disc", "setting": "[1]", "value": 14, "unit": "mm"}]}, {"smiles": "CCCCNC(=O)n1c(NC(=O)OC)nc2ccccc21", "note": "[BENOMYL]", "values": [{"measurement": "inhibition zone (IZ)", "setting": "[2]", "value": 20, "unit": "mm"}]}, {"smiles": "CC(C)=CCC/C(C)=C/CC1(O)Oc2cccc(C)c2C1=O", "note": "(stereo not drawn) [MUTISICOUMARANONE A]", "values": [{"measurement": "inhibition zone (IZ)", "setting": "[3]", "value": 8, "unit": "mm"}, {"measurement": "zone of inhibition at 100 µg/disc", "setting": "[4]", "value": 10, "unit": "mm"}, {"measurement": "Activity", "setting": "[5]", "value": "inactive"}, {"measurement": "Activity", "setting": "[6]", "value": "inactive"}]}, {"smiles": "CC(C)=CC(O)C(=O)/C(C)=C/CC/C(C)=C/CC1(O)Oc2cccc(C)c2C1=O", "note": "(stereo not drawn) [MUTISICOUMARANONE B]", "values": [{"measurement": "inhibition zone (IZ)", "setting": "[3]", "value": 14, "unit": "mm"}, {"measurement": "zone of inhibition at 100 µg/disc", "setting": "[4]", "value": 10, "unit": "mm"}, {"measurement": "Activity", "setting": "[5]", "value": "inactive"}, {"measurement": "Activity", "setting": "[6]", "value": "inactive"}]}, {"smiles": "C/C(=C\\CC1(O)Oc2cccc(C)c2C1=O)CC/C=C(\\C)C(=O)/C=C/C(C)(C)O", "note": "(stereo not drawn) [MUTISICOUMARANONE C]", "values": [{"measurement": "inhibition zone (IZ)", "setting": "[3]", "value": 14, "unit": "mm"}, {"measurement": "zone of inhibition at 100 µg/disc", "setting": "[4]", "value": 10, "unit": "mm"}, {"measurement": "Activity", "setting": "[5]", "value": "inactive"}, {"measurement": "Activity", "setting": "[6]", "value": "inactive"}]}, {"smiles": "CC(C)=CCC(O)/C(C)=C/CC/C(C)=C/CC1(O)Oc2cccc(C)c2C1=O", "note": "(stereo not drawn) [MUTISICOUMARANONE D]", "values": [{"measurement": "inhibition zone (IZ)", "setting": "[3]", "value": 10, "unit": "mm"}, {"measurement": "zone of inhibition at 100 µg/disc", "setting": "[4]", "value": 10, "unit": "mm"}, {"measurement": "Activity", "setting": "[5]", "value": "inactive"}, {"measurement": "Activity", "setting": "[6]", "value": "inactive"}]}]}
